Results on 1 compound are retold here after ChEMBL document CHEMBL1157311, “Aurilides B and C, cancer cell toxins from a Papua New Guinea collection of the marine cyanobacterium Lyngbya majuscula” (2006).

Assay [1] concerns NCI-H460. The experiment in a line: Cytotoxicity against human NCI-H460 cells after 48 hrs by MTT assay. Type of assay: functional. The settings on record: NCI-H460, 48 h, read-out: LC50 (the source's name). In outline:
(§1)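 Cells seeded at 6000/well and grown 24 h, then given test chemicals dissolved in DMSO and diluted in serum-free medium (DMSO under 0.5% final). Viability read by MTT reduction after 48 h exposure; LC50 reported. Method follows Alley et al.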

Assay [2] can be described thus: Cytotoxicity against mouse Neuro2a cells after 48 hrs by MTT assay. Type of assay: functional. As to conditions: N2a, read-out: LC50 (the source's name). Put shortly: as §1

The structures appear in SMILES notation.

Regarding `CC/C=C(\C)[C@H]1OC(=O)[C@H](C)N(C)C(=O)[C@H](C(C)C)NC(=O)CN(C)C(=O)[C@H]([C@H](C)CC)N(C)C(=O)[C@H](C(C)C)NC(=O)[C@@H](C(C)C)OC(=O)/C(C)=C/C[C@H](O)[C@@H]1C` [AURILIDE C], the CC50 in assay [1] came to 130 nM; in assay [2], 50 nM.
